In PMC3975472 (Biomolecules & Therapeutics, 2014):
Structures can show the parent of a compound that is named as a salt.

Key:
CYP1A2 = biological target: T1, CYP1A2 (Homo sapiens, UniProt P05177); assay: Cocktail probe assay in pooled HLMs: CYP1A2-catalyzed phenacetin O-deethylase; format: in vitro ADME; conditions: pre-incubation 20 min with NADPH, mean of duplicates
T1 sequence (P05177 1-516): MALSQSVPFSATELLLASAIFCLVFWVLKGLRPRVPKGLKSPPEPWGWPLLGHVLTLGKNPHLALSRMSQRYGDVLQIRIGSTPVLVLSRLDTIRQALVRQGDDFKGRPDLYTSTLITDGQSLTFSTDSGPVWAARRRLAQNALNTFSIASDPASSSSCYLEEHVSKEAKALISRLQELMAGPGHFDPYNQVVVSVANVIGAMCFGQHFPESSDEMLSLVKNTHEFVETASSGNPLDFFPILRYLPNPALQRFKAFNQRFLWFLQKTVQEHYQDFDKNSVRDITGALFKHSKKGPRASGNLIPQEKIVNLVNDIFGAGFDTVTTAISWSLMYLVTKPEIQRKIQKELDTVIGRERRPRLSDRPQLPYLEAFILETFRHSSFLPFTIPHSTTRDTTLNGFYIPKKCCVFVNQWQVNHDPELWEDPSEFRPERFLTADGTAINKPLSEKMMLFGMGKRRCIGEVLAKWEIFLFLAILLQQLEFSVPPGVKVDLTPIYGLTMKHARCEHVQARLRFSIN
Method in brief: (§1)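 Pooled HLMs (0.1 mg) in 0.1 M potassium phosphate, pH 7.4, with cocktail probe substrates, NADPH-generating system and test compound (0.1–25 μM, six levels). Pre-incubation with NADPH for 0 or 15 min (reference inhibitor: 20 min), then 60 min at 37°C. Stopped with acidified acetonitrile plus terfenadine internal standard; metabolites by LC-MS/MS (MRM). IC50 from percent activity vs log[I]; duplicates.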

CYP2A6 = biological target: T2, CYP2A6 (Homo sapiens, UniProt P11509); assay: Cocktail probe assay in pooled HLMs: CYP2A6-catalyzed coumarin 7-hydroxylase; format: in vitro ADME; conditions: pre-incubation 20 min with NADPH, mean of duplicates
T2 sequence (P11509 1-494): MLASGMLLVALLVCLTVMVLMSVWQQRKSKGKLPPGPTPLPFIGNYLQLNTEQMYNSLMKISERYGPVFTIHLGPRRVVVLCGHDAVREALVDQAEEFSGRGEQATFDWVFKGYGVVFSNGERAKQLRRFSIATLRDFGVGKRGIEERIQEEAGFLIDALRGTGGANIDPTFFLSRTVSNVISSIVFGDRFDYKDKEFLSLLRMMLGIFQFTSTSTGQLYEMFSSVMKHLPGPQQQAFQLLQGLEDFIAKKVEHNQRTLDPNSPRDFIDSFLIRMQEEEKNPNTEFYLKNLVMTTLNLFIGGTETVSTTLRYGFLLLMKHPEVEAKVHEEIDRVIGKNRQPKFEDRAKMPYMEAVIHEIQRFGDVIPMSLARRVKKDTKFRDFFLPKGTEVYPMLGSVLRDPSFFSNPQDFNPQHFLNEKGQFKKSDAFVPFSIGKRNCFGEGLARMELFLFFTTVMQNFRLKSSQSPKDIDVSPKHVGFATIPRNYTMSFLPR
Method in brief: as §1

CYP2B6 = biological target: T3, CYP2B6 (Homo sapiens, UniProt P20813); assay: Cocktail probe assay in pooled HLMs: CYP2B6-catalyzed bupropion hydroxylase; format: in vitro ADME; conditions: pre-incubation 20 min with NADPH, mean of duplicates
T3 sequence (P20813 1-491): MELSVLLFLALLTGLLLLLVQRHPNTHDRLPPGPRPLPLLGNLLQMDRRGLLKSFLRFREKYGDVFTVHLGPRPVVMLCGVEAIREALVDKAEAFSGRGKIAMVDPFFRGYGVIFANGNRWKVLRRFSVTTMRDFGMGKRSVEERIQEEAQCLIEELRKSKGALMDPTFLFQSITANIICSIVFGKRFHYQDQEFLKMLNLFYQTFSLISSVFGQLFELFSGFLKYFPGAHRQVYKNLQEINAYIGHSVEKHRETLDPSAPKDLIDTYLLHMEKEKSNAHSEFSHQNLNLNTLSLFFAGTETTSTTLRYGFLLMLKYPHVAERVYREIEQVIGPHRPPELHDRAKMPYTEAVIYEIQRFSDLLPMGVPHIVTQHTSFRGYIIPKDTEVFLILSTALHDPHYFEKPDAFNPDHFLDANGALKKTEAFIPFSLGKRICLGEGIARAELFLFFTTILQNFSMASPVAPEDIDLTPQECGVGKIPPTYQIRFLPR
Method in brief: as §1

CYP2C8 = biological target: T4, CYP2C8 (Homo sapiens, UniProt P10632); assay: Cocktail probe assay in pooled HLMs: CYP2C8-catalyzed amodiaquine N-deethylase; format: in vitro ADME; conditions: pre-incubation 20 min with NADPH, mean of duplicates
T4 sequence (P10632 1-490): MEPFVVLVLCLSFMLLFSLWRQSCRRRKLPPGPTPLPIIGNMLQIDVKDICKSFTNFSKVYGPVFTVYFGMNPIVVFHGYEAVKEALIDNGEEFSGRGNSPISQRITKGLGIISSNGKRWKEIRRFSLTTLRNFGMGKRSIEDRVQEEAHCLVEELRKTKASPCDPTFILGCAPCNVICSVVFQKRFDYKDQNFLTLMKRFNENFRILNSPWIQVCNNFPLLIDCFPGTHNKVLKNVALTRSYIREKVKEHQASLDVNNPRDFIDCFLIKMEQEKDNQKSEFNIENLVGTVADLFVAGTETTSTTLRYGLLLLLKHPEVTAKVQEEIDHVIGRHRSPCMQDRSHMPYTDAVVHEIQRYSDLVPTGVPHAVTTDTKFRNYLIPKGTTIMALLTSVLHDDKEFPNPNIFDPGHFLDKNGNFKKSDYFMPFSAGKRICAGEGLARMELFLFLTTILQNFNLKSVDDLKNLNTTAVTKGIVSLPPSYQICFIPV
Method in brief: as §1

CYP2C9 = CYP2C9 (Homo sapiens, UniProt P11712); assay: Cocktail probe assay in pooled HLMs: CYP2C9-catalyzed diclofenac 4′-hydroxylase; format: in vitro ADME; conditions: pre-incubation 20 min with NADPH, mean of duplicates
Method in brief: as §1

CYP2C19 = CYP2C19 (Homo sapiens, UniProt P33261); assay: Cocktail probe assay in pooled HLMs: CYP2C19-catalyzed omeprazole 5-hydroxylase; format: in vitro ADME; conditions: pre-incubation 20 min with NADPH, mean of duplicates
Method in brief: as §1

CYP2D6 = CYP2D6 (Homo sapiens, UniProt P10635); format: in vitro ADME; conditions: IC50, HLMs, pre-incubation 20 min with NADPH, mean of duplicates
Method in brief: as §1

CYP2E1 = CYP2E1 (Homo sapiens, UniProt P05181); format: in vitro ADME; conditions: IC50, HLMs, pre-incubation 20 min with NADPH, mean of duplicates
Method in brief: as §1

[1] = system: 9 cytochrome P450 (CYP) family members (CYP1A2, CYP2A6, CYP2B6, CYP2C8, CYP2C9, CYP2C19, CYP2D6, CYP2E1, and CYP3A4); assay: Cocktail probe assay in pooled HLMs, all 9 CYP isoforms together; format: in vitro ADME, human; conditions: 0–50 μM, 37°C 60 min
Method in brief: as §1

Chain of CYP2E1 (P05181 whole entry): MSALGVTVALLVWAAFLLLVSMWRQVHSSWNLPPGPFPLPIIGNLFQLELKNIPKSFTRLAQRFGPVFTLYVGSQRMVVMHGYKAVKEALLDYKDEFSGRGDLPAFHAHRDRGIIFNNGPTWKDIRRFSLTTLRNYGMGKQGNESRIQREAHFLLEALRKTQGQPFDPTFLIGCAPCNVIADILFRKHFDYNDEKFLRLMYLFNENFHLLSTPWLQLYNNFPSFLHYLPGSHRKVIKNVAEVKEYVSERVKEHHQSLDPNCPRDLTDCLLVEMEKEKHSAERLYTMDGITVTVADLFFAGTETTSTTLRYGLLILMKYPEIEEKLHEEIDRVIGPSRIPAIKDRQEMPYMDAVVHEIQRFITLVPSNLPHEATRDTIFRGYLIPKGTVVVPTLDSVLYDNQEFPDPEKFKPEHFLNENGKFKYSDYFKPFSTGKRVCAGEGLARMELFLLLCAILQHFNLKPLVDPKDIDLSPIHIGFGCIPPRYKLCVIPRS
Chain of CYP2D6 (P10635 whole entry): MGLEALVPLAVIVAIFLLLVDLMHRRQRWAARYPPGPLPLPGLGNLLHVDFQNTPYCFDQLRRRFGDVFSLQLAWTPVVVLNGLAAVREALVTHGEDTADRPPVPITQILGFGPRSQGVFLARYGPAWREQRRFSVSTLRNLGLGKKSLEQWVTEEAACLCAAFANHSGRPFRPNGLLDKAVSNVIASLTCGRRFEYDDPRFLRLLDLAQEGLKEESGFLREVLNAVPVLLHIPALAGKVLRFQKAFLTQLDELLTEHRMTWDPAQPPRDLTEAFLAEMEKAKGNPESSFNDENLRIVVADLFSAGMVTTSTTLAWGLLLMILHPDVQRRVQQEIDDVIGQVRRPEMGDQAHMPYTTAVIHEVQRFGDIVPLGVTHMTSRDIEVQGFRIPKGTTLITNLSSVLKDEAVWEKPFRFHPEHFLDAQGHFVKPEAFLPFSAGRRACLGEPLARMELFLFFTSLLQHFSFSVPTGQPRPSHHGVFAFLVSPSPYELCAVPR
Chain of CYP2C9 (P11712 whole entry): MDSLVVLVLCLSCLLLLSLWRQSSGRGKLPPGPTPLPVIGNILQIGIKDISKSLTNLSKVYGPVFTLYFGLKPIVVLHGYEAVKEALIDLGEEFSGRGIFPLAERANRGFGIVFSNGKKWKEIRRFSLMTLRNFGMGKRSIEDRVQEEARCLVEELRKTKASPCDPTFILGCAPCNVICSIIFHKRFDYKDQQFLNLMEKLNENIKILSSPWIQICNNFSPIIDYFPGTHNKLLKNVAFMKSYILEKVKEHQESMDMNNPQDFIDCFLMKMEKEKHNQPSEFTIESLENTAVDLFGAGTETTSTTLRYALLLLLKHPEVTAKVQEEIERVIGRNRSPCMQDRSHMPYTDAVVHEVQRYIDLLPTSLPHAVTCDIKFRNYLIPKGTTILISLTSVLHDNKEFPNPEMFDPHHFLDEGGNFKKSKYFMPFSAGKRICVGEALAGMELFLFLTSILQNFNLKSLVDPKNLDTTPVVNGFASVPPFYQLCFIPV
Chain of CYP2C19 (P33261 whole entry): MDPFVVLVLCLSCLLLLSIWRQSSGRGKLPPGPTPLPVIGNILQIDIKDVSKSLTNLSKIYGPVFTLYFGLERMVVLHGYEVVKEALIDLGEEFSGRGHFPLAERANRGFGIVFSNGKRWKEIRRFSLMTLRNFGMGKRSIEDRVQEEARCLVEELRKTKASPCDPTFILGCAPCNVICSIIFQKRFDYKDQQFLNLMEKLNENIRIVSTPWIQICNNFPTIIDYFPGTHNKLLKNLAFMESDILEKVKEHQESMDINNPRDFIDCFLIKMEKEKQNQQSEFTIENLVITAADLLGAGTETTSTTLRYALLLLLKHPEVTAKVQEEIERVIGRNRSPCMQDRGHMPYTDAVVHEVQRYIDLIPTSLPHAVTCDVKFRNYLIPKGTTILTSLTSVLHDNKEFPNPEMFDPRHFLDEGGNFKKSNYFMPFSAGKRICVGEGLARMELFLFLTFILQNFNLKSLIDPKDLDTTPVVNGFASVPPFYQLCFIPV

| IC50 (CYP1A2) [µM] | IC50 (CYP2A6) [µM] | IC50 (CYP2B6) [µM] | IC50 (CYP2C8) [µM] | IC50 (CYP2C9) [µM] | IC50 (CYP2C19) [µM] | IC50 (CYP2D6) [µM] | IC50 (CYP2E1) [µM] | inhibitory effects on the activities of all 9 CYPs [1] | Compound |
| --- | --- | --- | --- | --- | --- | --- | --- | --- | --- |
| > 50 | > 50 | 0.9 | 26.5 | 33.4 | 2.1 | 3.5 | > 50 |  | CCCC(C(=O)OCCN(CC)CC)(c1ccccc1)c1ccccc1 [SKF-525A, 2-diethylaminoethyl-2,2-diphenylvalerate-HCl] |
|  |  |  |  |  |  |  |  | weak inhibitory effects | CC(=O)Oc1c2oc3cc(O)c(O)cc3c2c(OC(C)=O)c2oc3cc(O)c(O)cc3c12 [Polyozellin, polyozellin] |
